This is an account of results in ChEMBL document CHEMBL4513216, “Probing the Open Global Health Chemical Diversity Library for Multistage-Active Starting Points for Next-Generation Antimalarials” (ACS Infect Dis, 2020).

This series can be described thus: Toxicity liver stage against HepG2, at 10uM. Type of series: cell-based. Further details: test concentration 10 uM, cell line HepG2-A16-CD81EGFP. The settings on record: human, HepG2-A16-CD81EGFP cells; read-out: INHIBITION
The gist of the method:
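Uninfected HepG2-A16-CD81EGFP cells, 3 × 10^3 per well, 1536-well, plated on prespotted compound at 10 μM final, parasite-free screening media added to match infected plates; puromycin 10 μM positive, DMSO 0.5% negative; run in parallel with 48 h PbLuc assay at 37 °C, 5% CO2; viability by CellTiter-Glo luminescence, normalized to controls.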
Consider `Cc1cccc(CN2C[C@@H]3OCCN(c4ccnc(N(C)C)n4)[C@@H]3C2)c1`, for which the cytotoxicity at 10 µM is -94.9%.

As to `Cc1cc(N[C@@H](CO)c2ccccc2)n2nc(C)c(C)c2n1`, the cytotoxicity at 10 µM is -0.054%.

As to `COc1ccccc1N1CCC(CNC(=O)N(C)Cc2ccco2)C1` (stereo not given), the cytotoxicity at 10 µM is -146%.

On to `Cc1cc(N2CCN(Cc3cn(C)nc3C)CC2)cc(C2CCNC2)n1` (stereo not given), for which the cytotoxicity at 10 µM was 0.39%.

In the case of `CS(=O)(=O)NCC(Cc1cccc(F)c1)N1CCNC1=O` (stereo not given), the cytotoxicity at 10 µM was -2.91%.

As for `O=C(CC1[C@H]2CN(c3ncccn3)C[C@@H]12)Nc1cccnc1` (stereo not given in full), the cytotoxicity at 10 µM was -1.55%.

Regarding `Cc1ccccc1CC(=O)N(C)C1CCCC1`, the cytotoxicity at 10 µM worked out at 6.33%.

As for `O=C(CN(CC1CCC1)CC(F)(F)F)N1CCOCC1`, the cytotoxicity at 10 µM was -13.1%.

As to `COc1cccc(CNC(C)c2ccc(-n3ccnc3)cc2)c1O` (stereo not given), the cytotoxicity at 10 µM is -47.4%.

With `O=C(Nc1cccnc1)C1Cc2nc(-c3ccsc3)sc2N1CC1CC1` (stereo not given), the cytotoxicity at 10 µM came to 14.5%.

For the compound `CC(C)c1cnc(CN2CCCC(c3ccn[nH]3)C2)o1` (stereo not given), the cytotoxicity at 10 µM was -4.01%.

In the case of `CC(C)NC(=O)C1CN(C(=O)Cc2cccc(F)c2)CC12CCOCC2` (stereo not given), the cytotoxicity at 10 µM turned out to be 4.58%.

With `CCn1cnnc1C1CCN(C(=O)c2cccc(-n3cccc3)c2)CC1`, the cytotoxicity at 10 µM stood at 4.56%.

As for `CCN(CC)C(=O)CN1CCCC(c2nc(C)c3c(n2)N(C)CCC3)C1` (stereo not given), the cytotoxicity at 10 µM came to 10.2%.

For the compound `Cc1ccc(C)c(-n2cc(CN3CC[C@@H](O)C3)c(-c3ccccc3)n2)c1`, the cytotoxicity at 10 µM is -6.77%.

As for `COc1cccc(Nc2nc(C3CCNCC3)c3sc(C)c(C)n23)c1`, the cytotoxicity at 10 µM turned out to be 4.24%.

As for `NS(=O)(=O)CCN(CCc1cccc(F)c1)C1CCCC1`, the cytotoxicity at 10 µM is -6.08%.

Take `CCN(Cc1nc2c(cnn2C)c(=O)[nH]1)c1ccc(OC)c(OC)c1`: the cytotoxicity at 10 µM was 2.31%.

With `CCn1ncc(S(=O)(=O)N[C@@H]2CCC[C@@H](n3ccnc3)[C@@H]2O)c1C`, the cytotoxicity at 10 µM was determined as 1.18%.

For the compound `CCN(CC)Cc1nc2c(o1)CN(C(=O)c1ccc3ncccc3c1)C2`, the cytotoxicity at 10 µM came to 6.01%.

Consider `CC(C)c1nn(C)cc1CNCc1cccc(N(C)C)c1`, for which the cytotoxicity at 10 µM is -0.509%.

For the compound `O=C(CN1CCOC1=O)N1CCc2nnc(Cc3ccccc3)n2CC1`, the cytotoxicity at 10 µM is -45.6%.

On to `CSC(C)C(=O)N1CCCN(Cc2cnn(C(C)C)c2)CC1` (stereo not given), for which the cytotoxicity at 10 µM was -6.29%.

On to `O=C(c1cnn(-c2ccccc2)n1)N1CCCC(n2cccn2)C1` (stereo not given), for which the cytotoxicity at 10 µM was 1.13%.

For `CCc1c(C)nc(SCc2ccccn2)[nH]c1=O`, the cytotoxicity at 10 µM turned out to be 9.56%.

In the case of `CC(C)C(NC(=O)c1ccccc1F)C(=O)N1CCC2(CC1)OCCO2` (stereo not given), the cytotoxicity at 10 µM came to 7.04%.

Take `Cc1ccc(N2CCN(C(=O)CN3C[C@H]4CC[C@@H]3C4)CC2=O)cc1`: the cytotoxicity at 10 µM is -1.41%.

As for `O=C(COC[C@@H]1CC[C@H]2[C@H](CCN2Cc2ccco2)O1)N1CCCC1`, the cytotoxicity at 10 µM was -161%.

On to `Cc1cc(C(=O)N2CC[C@H]3C[C@H](c4ccncn4)O[C@@H]3C2)c(C)[nH]1`, for which the cytotoxicity at 10 µM was -70.1%.

For the compound `Cc1cc(C)nc(C2CCCN2c2ccnc(C)n2)n1` (stereo not given), the cytotoxicity at 10 µM is -16.4%.

As for `CC[C@@]1(O)CCN(C(=O)c2ccc(-c3ccco3)cc2)C[C@H]1O`, the cytotoxicity at 10 µM worked out at 3.75%.

In the case of `CN(Cc1cc2n(n1)CCCN(C(=O)N1CCCC1)C2)Cc1nccs1`, the cytotoxicity at 10 µM was -0.63%.

`Cc1cnc2n(c1=O)C(CC(=O)NCc1cccnc1)CS2` (stereo not given): the cytotoxicity at 10 µM came out at 4.22%.

For `COCc1cc(N2C[C@@H](C)[C@](O)(C3CC3)C2)ncn1`, the cytotoxicity at 10 µM was 3.73%.

On to `CC(=O)c1cn(CC(=O)N[C@H](C(=O)O)C(C)C)c2ccccc12`, for which the cytotoxicity at 10 µM was -7.06%.

With `COCCCN1CC2(CCCN(CCn3cc(Cl)cn3)C2)CCC1=O` (stereo not given), the cytotoxicity at 10 µM stood at 5.97%.

Take `CCCc1n[nH]c(C2CN(CCc3cccs3)CCO2)n1` (stereo not given): the cytotoxicity at 10 µM was 4.1%.

With `Cc1ccc(C(=O)N2CCc3ncnc(-c4cnn(C)c4)c3CC2)o1`, the cytotoxicity at 10 µM stood at 2.11%.

Take `CN1C(Cn2cccn2)C[C@@H]2CN(C(=O)c3cccc(C#N)c3)CC[C@@H]21` (stereo not given in full): the cytotoxicity at 10 µM came out at 3.1%.

As to `CCc1nc(CN(C)CC(N)=O)cs1`, the cytotoxicity at 10 µM is -8.9%.

On to `COCCC1CCN(CC(C)n2cnc3ccccc32)CC1` (stereo not given), for which the cytotoxicity at 10 µM was determined as 6.67%.

`CS(=O)(=O)c1ccc(CNc2nccc(C(F)(F)F)n2)cc1`: the cytotoxicity at 10 µM was -23.2%.

For the compound `O=S(=O)(Nc1ccc(N2CCOCC2)cn1)c1cccc(F)c1`, the cytotoxicity at 10 µM was -9.68%.

In the case of `c1csc(CNCC2COCc3c(-c4ccsc4)nnn3C2)n1` (stereo not given), the cytotoxicity at 10 µM is -113%.

For `COc1ccc(CN2CCC3(CCCN(C)C3=O)C2)c(Cl)c1OC` (stereo not given), the cytotoxicity at 10 µM is -1.24%.

Regarding `CC(Cn1cccn1)NC(=O)N(C)Cc1cnn(C)c1` (stereo not given), the cytotoxicity at 10 µM was -5.17%.

As for `Cc1oncc1C(=O)NCc1cc(=O)n2c(n1)CN(CC(C)C)CCC2`, the cytotoxicity at 10 µM was -0.187%.

Consider `O=C(CN1CC(c2nc(Cc3ccccc3)no2)C1)NCC1CCCO1` (stereo not given), for which the cytotoxicity at 10 µM is -6.06%.

On to `CC(C)(C)CN[C@@H]1CO[C@H](CNC(=O)Nc2ccccc2)[C@H]1O`, for which the cytotoxicity at 10 µM came out at 6.98%.

For the compound `COc1ccc(NC(=O)N(CCO)Cc2ccsc2)c(OC)c1`, the cytotoxicity at 10 µM turned out to be 12.2%.

Consider `O=C(NC1CC1)c1nc(Cn2c(C(F)F)nc3ccccc32)no1`, for which the cytotoxicity at 10 µM came out at 7.59%.

Take `COc1ccc(-c2n[nH]cc2CN(C)Cc2nnc(C)o2)c(F)c1`: the cytotoxicity at 10 µM is -3.01%.

Take `Cc1cccc(CS(=O)(=O)NCc2nn(C)c3c2CCCC3)c1`: the cytotoxicity at 10 µM was 2.37%.

Take `CC1CCCCN1Cc1nc(Cc2ccccc2)no1` (stereo not given): the cytotoxicity at 10 µM was 4.61%.

Consider `O=C(c1cccnc1)N1CCN2C(=O)N(Cc3ccc(F)cc3)C[C@H]2C1`, for which the cytotoxicity at 10 µM was -0.756%.

Regarding `Cc1cc(C(=O)NC(C)c2nnn[nH]2)c2ccc(C)c(C)c2n1` (stereo not given), the cytotoxicity at 10 µM was -10.7%.

For the compound `Cc1[nH]c(=O)sc1S(=O)(=O)N1CCCC1C(=O)NCc1ccsc1` (stereo not given), the cytotoxicity at 10 µM stood at 2.78%.

In the case of `COC(=O)C(CNC(=O)Nc1nncs1)Cc1ccc(F)cc1` (stereo not given), the cytotoxicity at 10 µM came out at 0.571%.

On to `CS(=O)(=O)NCC(=O)NC(Cc1ccccc1)C1CCCC1` (stereo not given), for which the cytotoxicity at 10 µM turned out to be 0.69%.

For `CCN(CC)CCc1nc2c([nH]1)CC(c1ccc(Cl)cc1)CNC2=O` (stereo not given), the cytotoxicity at 10 µM is -58.9%.

As for `CN(C)c1ccc2c(c1)CN(C(=O)c1cnccn1)C2c1cnco1` (stereo not given), the cytotoxicity at 10 µM is 3.55%.

As to `COc1ccc(CN(C)C2CCN(S(C)(=O)=O)CC2)c2cccnc12`, the cytotoxicity at 10 µM is 98.9%.

With `CNc1ncc(CN(C)C(=O)c2cccc(-n3cnnc3)c2)cn1`, the cytotoxicity at 10 µM was found to be 1.5%.

For `CC(NCc1ccccc1Cl)c1ccc(OCC(=O)NC2CC2)cc1` (stereo not given), the cytotoxicity at 10 µM is -12.7%.

Consider `Cc1cnn(CC2CCCN2Cc2nccn2C)c1` (stereo not given), for which the cytotoxicity at 10 µM was 3.54%.

Take `Cc1nc(CNC(=O)N2CCCC(c3ncc[nH]3)C2)sc1C` (stereo not given): the cytotoxicity at 10 µM was -0.331%.

As for `O=C(COc1ccccc1C(F)(F)F)NCCNC(=O)c1ccccc1`, the cytotoxicity at 10 µM was -9.53%.

Regarding `COCC(C)(CCO)NC(=O)Nc1cccc(Br)c1C` (stereo not given), the cytotoxicity at 10 µM was 10.5%.

`CN(Cc1ccncc1)C1COC2(CCN(Cc3ccsc3)CC2)C1` (stereo not given): the cytotoxicity at 10 µM is -91.8%.

As for `NC(=O)NCC1CCCCN1C(=O)c1cccc(C(F)(F)F)c1` (stereo not given), the cytotoxicity at 10 µM is -7.32%.

Turning to `CCCn1cnnc1CNC(=O)CC1C(=O)NCCN1CC(C)(C)C` (stereo not given), the cytotoxicity at 10 µM was -0.798%.

As to `NCC1CCC(c2c(C(=O)NCCO)sc3ccccc23)CC1` (stereo not given), the cytotoxicity at 10 µM was -11%.

Turning to `CC(C)CNc1nc2c(cc1C(=O)NCC1CC1)CCNCC2`, the cytotoxicity at 10 µM was -2.79%.

For `Cc1cc(NCc2csc(-c3ccsc3)n2)no1`, the cytotoxicity at 10 µM is -0.912%.

Take `CNC(=O)NC(=O)CN1CCN(CC(F)(F)F)CC1(C)C`: the cytotoxicity at 10 µM is 10.7%.

On to `O=C(NCc1ccccn1)c1nnn(-c2ccc(Br)cc2)n1`, for which the cytotoxicity at 10 µM is 1.47%.

Turning to `CCn1c(CN2CCCC2)nnc1C1CCN(Cc2ccc(C)o2)CC1`, the cytotoxicity at 10 µM is -14.8%.

For the compound `COc1cc(CN2CCCC2c2cccc(F)c2)cc(OC)c1OC` (stereo not given), the cytotoxicity at 10 µM is -2.03%.

As for `CN1CCN(c2cnn(Cc3ccc(S(C)(=O)=O)cc3)c(=O)c2)CC1`, the cytotoxicity at 10 µM was -10.4%.

With `O=S(=O)(NCCc1ccccc1C(F)(F)F)N1CCOCC1`, the cytotoxicity at 10 µM was determined as 9.08%.

In the case of `CC(C)CN1CCN(C(=O)c2cccnc2-n2cncn2)CC1`, the cytotoxicity at 10 µM stood at 1.53%.

With `CN(C)c1cc(CNCc2cccc3c2OCCO3)ccn1`, the cytotoxicity at 10 µM came to 3.57%.

Consider `COCCN(C)CC(=O)N1C[C@@H](C)[C@](O)(C(C)C)C1`, for which the cytotoxicity at 10 µM is 4.9%.

With `Cc1ccc(CC(NC(=O)CN(C)C2CC2)c2ccccn2)cc1` (stereo not given), the cytotoxicity at 10 µM was 5.33%.

Consider `CC(C)c1ccc(CN2CCN(C(=O)c3cc(C4CC4)[nH]n3)CC2)cc1`, for which the cytotoxicity at 10 µM was 39.7%.

As for `CC(C)OCCOCc1cccc(NC(=O)NCCn2ccnc2)c1`, the cytotoxicity at 10 µM is -4.63%.

Regarding `C=Cn1ncc(CN2C[C@@H]3CCCN3C[C@H]2CCSC)c1C`, the cytotoxicity at 10 µM was -4.12%.

On to `Cc1cnn(CC2CCCN2C(=O)c2cn(-c3ccccc3)nc2C)c1` (stereo not given), for which the cytotoxicity at 10 µM is -9.39%.

Consider `COc1cccc(Cn2c(=O)n(C)c(=O)c3sccc32)c1`, for which the cytotoxicity at 10 µM came out at 3.29%.

For the compound `COc1c(CNCc2ccccc2Cn2cncn2)c(C)nn1C`, the cytotoxicity at 10 µM came out at 1.56%.

As for `Cc1cc(-c2ccc(=O)n(C3CCN(S(C)(=O)=O)CC3)n2)c(C)o1`, the cytotoxicity at 10 µM amounted to 3.62%.

For the compound `CCc1ccsc1C(=O)NC(Cc1ccccc1)C(N)=O` (stereo not given), the cytotoxicity at 10 µM came to 9.01%.

Turning to `COCC[C@]1(O)CCN(Cc2nc(C)cs2)C[C@H]1C`, the cytotoxicity at 10 µM came to 10.5%.

With `O=C(c1ccccn1)N1CC[C@@H](N2CCOCC2)[C@@H]1Cc1ccccc1`, the cytotoxicity at 10 µM was -77.9%.

As to `CC(C)(C)NC(=O)COc1ccc(CNCCOc2ccccn2)cc1`, the cytotoxicity at 10 µM was -3.76%.
